Measurements as given in ChEMBL document CHEMBL1147783, “Synthesis and biological activity of novel 4-phenyl-1,8-naphthyridin-2(1H)-on-3-yl ureas: potent acyl-CoA:cholesterol acyltransferase inhibitor with improved aqueous solubility” (Bioorg Med Chem Lett, 2006).

Assays:
[1] = target: T1, Sterol O-acyltransferase 1 (Rattus norvegicus, UniProt O70536); test: Inhibitory activity against ACAT in rat macrophages
T1 sequence (O70536 whole entry): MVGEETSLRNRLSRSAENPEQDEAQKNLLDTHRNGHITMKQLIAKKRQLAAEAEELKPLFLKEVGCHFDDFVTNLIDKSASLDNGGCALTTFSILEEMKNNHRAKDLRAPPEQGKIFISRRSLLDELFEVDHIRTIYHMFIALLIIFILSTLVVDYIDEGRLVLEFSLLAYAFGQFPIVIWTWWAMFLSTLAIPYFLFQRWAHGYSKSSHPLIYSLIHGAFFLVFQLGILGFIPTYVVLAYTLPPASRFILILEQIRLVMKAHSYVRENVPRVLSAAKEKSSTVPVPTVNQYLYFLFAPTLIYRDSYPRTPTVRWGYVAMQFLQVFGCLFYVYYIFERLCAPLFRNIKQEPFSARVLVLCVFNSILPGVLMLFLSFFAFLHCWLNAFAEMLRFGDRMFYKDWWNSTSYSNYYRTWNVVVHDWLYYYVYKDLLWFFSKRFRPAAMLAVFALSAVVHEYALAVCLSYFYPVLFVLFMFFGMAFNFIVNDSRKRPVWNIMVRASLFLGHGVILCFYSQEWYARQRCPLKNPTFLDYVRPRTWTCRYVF

[2] = Solubility in phosphate buffer at pH 7.4; format: physicochemical
In short: (§1)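 Solubility was measured at rt in phosphate buffer (5.53% aq citric acid/1.75% aq Na₂HPO₄) adjusted to pH 2.5, 5.5 or 7.4. Dissolved compound was quantified by HPLC.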

[3] = Solubility in phosphate buffer at pH 5.5; format: physicochemical; in short: as §1
[4] = Solubility in phosphate buffer at pH 2.5; format: physicochemical; in short: as §1
[5] = Cmax in mice administered with 30 mg/kg po; format: ADME, organism-based; set-up: dose 30 mg/kg, route oral; settings: mouse, in vivo
[6] = Cmax in rabbit administered with 1.0 mg/kg/day for 21 days; format: ADME, organism-based, Oryctolagus cuniculus; set-up: dose 1 mg/kg/day; settings: in vivo
In short: (§2)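 Rabbits were dosed orally at 1.0 mg/kg/day for 21 days. Blood drug levels gave Cmax and AUC over 0–24 h. Serum total cholesterol was measured under the same regimen and expressed relative to control animals.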

Oryctolagus cuniculus = test: Decrease in serum total cholesterol in rabbit administered with 1.0 mg/kg/day for 21 days compared to control; format: ADME, organism-based; set-up: scale not given: the % may be the effect or the level left; settings: in vivo, 504 h; in short: as §2
[7] = AUC in rabbit administered with 1.0 mg/kg/day for 21 days; format: ADME, organism-based, Oryctolagus cuniculus; settings: plasma; in short: as §2

Row | SMILES | IC50 [1] [nM] | solubility [2] [µg/mL] | solubility [3] [µg/mL] | solubility [4] [µg/mL] | Cmax [5] [ng/mL] | Cmax [6] [ng/mL] | Activity (Oryctolagus cuniculus) [%] | AUC at 504 h [7] [ng·h/mL]
1 | CCCCn1c(=O)c(NC(=O)Nc2c(C(C)C)cc(N)cc2C(C)C)c(-c2cccc(OCCCN3CCCCC3)c2)c2cccnc21.Cl.Cl | 540 | 200 | 180 | > 1000 |  |  |  | 
2 | CCCCn1c(=O)c(NC(=O)Nc2c(C(C)C)cc(CN(CC)CC)cc2C(C)C)c(-c2cccc(OC)c2)c2cccnc21.Cl | 680 | 62 | 1000 | > 1000 |  |  |  | 
3 | CCCCn1c(=O)c(NC(=O)Nc2c(C(C)C)cc(N)cc2C(C)C)c(-c2cccc(OCCCN(CC)CC)c2)c2cccnc21.Cl.Cl | 452 | 640 | 690 | > 1000 |  |  |  | 
4 | CCCCn1c(=O)c(NC(=O)Nc2c(C(C)C)cc(N)cc2C(C)C)c(-c2cccc(OCCO)c2)c2cccnc21.Cl | > 1000 | 30 | 32 | > 1000 |  |  |  | 
5 | CCCCn1c(=O)c(NC(=O)Nc2c(C(C)C)cc(N)cc2C(C)C)c(-c2cccc(OCCCN3CCCC3)c2)c2cccnc21.Cl.Cl | 427 | 130 | 200 | > 1000 |  |  |  | 

Compounds with a lower IC50 [1], results first:

Row | IC50 [1] [nM] | solubility [2] [µg/mL] | solubility [3] [µg/mL] | solubility [4] [µg/mL] | Cmax [5] [ng/mL] | Cmax [6] [ng/mL] | Activity (Oryctolagus cuniculus) [%] | AUC at 504 h [7] [ng·h/mL] | SMILES
6 | 382 | 36 | 23 | 220 |  |  |  |  | CCCCn1c(=O)c(NC(=O)Nc2c(C(C)C)cc(CN)cc2C(C)C)c(-c2cccc(OC)c2)c2cccnc21.Cl
7 | 61 | 5 | 7 | 680 |  |  |  |  | CCCCn1c(=O)c(NC(=O)Nc2c(C(C)C)cc(N)cc2C(C)C)c(-c2cccc(OCCCCO)c2)c2cccnc21.Cl
8 | 43 | 17 | 19 | > 1000 |  |  |  |  | CCCCn1c(=O)c(NC(=O)Nc2c(C(C)C)ccc(N)c2C(C)C)c(-c2cccc(OCCCO)c2)c2cccnc21.Cl
9 | 21 | 10 | 14 | > 1000 | 21300 | 16 | 53 | 39.8 | CCCCn1c(=O)c(NC(=O)Nc2c(C(C)C)cc(N)cc2C(C)C)c(-c2cccc(OCCCO)c2)c2cccnc21.Cl
10 | 14 | 1 | 1 | 700 |  |  |  |  | CCCCn1c(=O)c(NC(=O)Nc2c(C(C)C)ccc(N)c2C(C)C)c(-c2cccc(OC)c2)c2cccnc21.Cl
11 | 11 | < 1 | < 1 | < 1 |  |  |  |  | CCCCn1c(=O)c(NC(=O)Nc2c(C(C)C)cccc2C(C)C)c(-c2cccc(OC)c2)c2cccnc21
12 | 8.3 | < 1 | 1 | 22 |  |  |  |  | CCCCn1c(=O)c(NC(=O)Nc2c(C(C)C)cc(N)cc2C(C)C)c(-c2cccc(OC)c2)c2cccnc21.Cl
13 | 5.4 | 5 | 19 | > 1000 |  |  |  |  | CCCCn1c(=O)c(NC(=O)Nc2c(C(C)C)ccnc2C(C)C)c(-c2cccc(OC)c2)c2cccnc21.Cl
